From ChEMBL document CHEMBL3994594, “Angiogenesis Inhibitors and Anti-Inflammatory Agents from Phoma sp. NTOU4195” (J Nat Prod, 2016)
Active and inactive are the calls of the source. The rule behind the calls is not given here.

Assays:
[1] = system: RAW264.7; assay: Antiinflammatory activity in mouse RAW264.7 cells assessed as inhibition of LPS-stimulated nitric oxide production compound treated prior to LPS challenge by Griess assay; assay type: functional, cell-based
How it was run: (§1)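 RAW264.7 grown to confluence (24 h, DMEM 10% FBS), then serum-free DMEM 4 h for quiescence. Compounds added before LPS (200 ng/mL). Nitrite in medium read spectrophotometrically by Griess reaction. Percent inhibition calculated versus vehicle plus LPS; Emax is inhibition at 100 μM, IC50 the concentration giving 50% of Emax; n = 4−6.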

[2] = Cytotoxicity against mouse RAW264.7 cells assessed as cell viability by AlamarBlue assay; assay type: cell-based; set-up: concentration or dose not given beside the values; details: read-out: Activity
How it was run: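 RAW264.7 macrophages exposed to compounds at up to 100 μM under the NO-assay conditions; viability read by AlamarBlue.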

[3] = Antiangiogenic activity in CD34-positive human EPC assessed as inhibition of tube formation on matrigel after 24 hrs by inverted phase-contrast microscopy; assay type: functional, cell-based
How it was run: (§2)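 Human CD34+ EPCs (from PBMCs, MACS bead separation) maintained on 1% gelatin in MV2 medium with 20% FBS. Matrigel polymerized 30 min at 37 °C; 6 × 10^4 cells/well seeded in MV2 with 2% FBS plus compound, 24 h at 37 °C. Tube length measured in three random fields per well, expressed against DMSO control; IC50 derived from this.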

[4] = system: EPC; assay: Antiangiogenic activity in CD34-positive human EPC assessed as inhibition of tube formation on matrigel at 10 uM after 24 hrs by inverted phase-contrast microscopy; assay type: functional, cell-based; how it was run: as §2
[5] = system: RAW264.7; assay: Antiinflammatory activity in mouse RAW264.7 cells assessed as inhibition of LPS-stimulated nitric oxide production at 100 uM compound treated prior to LPS challenge by Griess assay; assay type: functional; how it was run: as §1
[6] = Cytotoxicity against CD34-positive human EPC at 20 uM after 24 hrs by LDH release assay; assay type: cell-based
How it was run: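 EPCs seeded at 5 × 10^3 cells/well, treated 24 h in MV2 medium with 2% FBS containing compound at 20 μM. LDH release taken as medium LDH activity relative to cell-lysate LDH activity. Mean ± SEM of three independent experiments.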

Structure (SMILES)	IC50 [1] [µM]	viability [2] [%]	IC50 [3] [µM]	inhibition [4]	Emax at 100 µM [5] [%]	Activity [6]
CO[C@H]1[C@@H](OC(=O)/C=C/[C@H]2O[C@@H]2C)CC[C@@]2(O)CO[C@@](C)(C(O)CC=C(C)C)[C@H]12 (stereo partly drawn)	22.8	92.2	16.2	Active	93.4	Non-Toxic
CC/C(O)=C/C=C(\O)C1=C(C)C(=O)[C@@]2(O1)C(=O)N[C@](OC)(C(=O)c1ccccc1)[C@H]2O	57	97.6	16.7	Active	63.1	Non-Toxic
CO[C@H]1[C@@H](OC(=O)/C=C/[C@@H](O)[C@H](C)O)CC[C@@](O)(CCl)[C@@H]1[C@]1(C)O[C@H]1CC=C(C)C	19.3	99.2	8.1	Active	87.9	Non-Toxic
CO[C@H]1[C@@H](OC(=O)/C=C/[C@H]2O[C@H]2C)CC[C@@](O)(CCl)[C@@H]1[C@]1(C)O[C@H]1CC=C(C)C	13.5	101	> 20	–	100	Non-Toxic
CO[C@H]1[C@@H](OC(=O)/C=C/[C@@H](O)[C@H](C)O)CC[C@@]2(CO2)[C@@H]1[C@@]1(C)O[C@H]1CC=C(C)C	20.6	97.6	18.4	–	100	–
N=C(NCCC[C@H](N)C(=O)O)N[N+](=O)[O-] [NITROARGININE]	144	102	–	–	42.1	–
C=C1CC[C@H](OC(=O)/C=C/[C@@H](O)[C@H](C)O)[C@H](OC)[C@H]1[C@@]1(C)O[C@H]1CC=C(C)C	35.4	93	19.2	Active	80.8	Non-Toxic
N=C(N)NN [PIMAGEDINE]	24.7	99.2	–	–	83.7	–
CO[C@H]1[C@@H](OC(=O)/C=C/[C@H]2O[C@H]2C)CC[C@@]2(CO2)[C@@H]1[C@]1(C)O[C@H]1CC=C(C)C	8.8	98.7	17.8	Active	100	Non-Toxic
CC/C=C\[C@H](O)[C@H](O)C1=C(C)C(=O)[C@]2(O1)C(=O)N[C@@](OC)(C(=O)c1ccccc1)[C@H]2O	62.5	99.3	> 20	–	67.2	–
CC/C=C\[C@H](O)[C@H](O)C1=C(C)C(=O)[C@]2(O1)C(=O)N[C@](OC)(C(=O)c1ccccc1)[C@H]2O	40.6	100	> 20	–	78.2	–
CC/C=C\[C@H](O)[C@H](O)C1=C(C)C(=O)[C@]2(O1)C(=O)N[C@@](OC)(C(=O)c1ccccc1)[C@@H]2O [PSEUROTIN A]	> 100	103	> 20	–	38.8	–
CNC(=O)c1cc(Oc2ccc(NC(=O)Nc3ccc(Cl)c(C(F)(F)F)c3)cc2)ccn1 [SORAFENIB]	–	–	3.6	–	–	–
